Published values from different studies.
Lines come from different studies, so protocols differ.
PDE5A: cGMP-specific 3',5'-cyclic phosphodiesterase (PDE5A, Homo sapiens, UniProt O76074)
SIGMAR1: Sigma non-opioid intracellular receptor 1 (SIGMAR1, Homo sapiens, UniProt Q99720)
SPHK1: Sphingosine kinase 1 (SPHK1, Homo sapiens, UniProt Q9NYA1)
ADORA2A: Adenosine receptor A2a (ADORA2A, Homo sapiens, UniProt P29274)
EDNRA: Endothelin-1 receptor (EDNRA, Homo sapiens, UniProt P25101)
EHMT1: Histone-lysine N-methyltransferase EHMT1 (EHMT1, Homo sapiens, UniProt Q9H9B1)
PARP1: Poly [ADP-ribose] polymerase 1 (PARP1, Homo sapiens, UniProt P09874)
HRH4: Histamine H4 receptor (HRH4, Homo sapiens, UniProt Q9H3N8)

SMILES | target | test | system | conditions | inhibition [%]
CCN1CCN(Cc2ccc(NC(=O)c3ccc(C)c(/C=C/c4cnc5[nH]ccc5c4OC)c3)cc2C(F)(F)F)CC1 | Serine/threonine-protein kinase A-Raf (ARAF, Homo sapiens, UniProt P10398) | target engagement in cells, inhibitor, chemoproteomics | A-375 | 5 µM | -23.9
COc1ccc([C@@H]2c3[nH]c4ccccc4c3C[C@H]3C(=O)N(C(C)(C)C)C(=O)N23)cc1OC | PDE5A | enzyme activity, inhibitor, FP | – | 50 µM | 79
Ic1cccc2cnccc12 | SIGMAR1 | ligand displacement, radioligand | – | 10 µM | 21
CC(C)(C)N1C(=O)[C@@H]2Cc3c([nH]c4ccccc34)[C@@H](c3ccc(Br)s3)N2C1=O | PDE5A | enzyme activity, inhibitor, FP | – | 10 µM | 90
N=C(N)N1CCC[C@H]1c1nc(-c2ccc(CCC3CCCCC3)c(C(F)(F)F)c2)no1 | SPHK1 | enzyme activity, inhibitor, radiometric | – | 1 µM | 15
O=C(c1ccc(Cl)cc1)N(Cc1ccccc1)C1CCCCC1 | ADORA2A | cell-free assay | – | 10 µM | 9.1
O=C1N=C(N2CCCCN2)S/C1=C\c1ccc(F)cc1O | EDNRA | ligand displacement, radioligand | – | 10 µM | < 10
[H]/N=C(\N)N1CCC[C@H]1c1nc(-c2ccc(OCC=CCCCC)c(C(F)(F)F)c2)no1 | SPHK1 | enzyme activity, inhibitor, radiometric | – | 1 µM | 23
CCN1C(=O)[C@@H]2Cc3c([nH]c4ccccc34)[C@H](c3cccnc3)N2C1=O | PDE5A | enzyme activity, inhibitor, FP | – | 50 µM | 24
O=C(O)c1cc(O)c2c(c1)[C@H]([C@H]1c3cc(C(=O)O)cc(O)c3C(=O)c3c(O[C@@H]4O[C@H](CO)[C@@H](O)[C@H](O)[C@H]4O)cccc31)c1cccc(O[C@@H]3O[C@H](CO)[C@@H](O)[C@H](O)[C@H]3O)c1C2=O | EHMT1 | cell-free assay | – | 10 µM | 16
COC(=O)[C@@H]1Cc2c([nH]c3ccccc23)[C@@H](c2cccnc2)N1 | PDE5A | enzyme activity, inhibitor, FP | – | 50 µM | 41
O=c1[nH]c(-c2c[nH]c3ncccc23)nc2ccccc12 | PARP1 | enzyme activity, inhibitor, ELISA | – | 10 µM | 28
CC(C)CCn1c(SCC(=O)Nc2ccccc2C(F)(F)F)nc2nccnc2c1=O | Phosphatidylinositol 4-phosphate 3-kinase C2 domain-containing subunit beta (PIK3C2B, Homo sapiens, UniProt O00750) | enzyme activity, inhibitor | – | 10 µM | 23
O=C1c2c(O)cccc2Cc2cccc(O)c21 | EHMT1 | cell-free assay | – | 10 µM | 10
COC(=O)[C@@H]1Cc2c([nH]c3ccccc23)[C@@H](c2ccc(OC)c(OC)c2)N1 | PDE5A | enzyme activity, inhibitor, FP | – | 50 µM | 7
O=c1oc2c(O)c(O)cc3c(=O)oc4c(O)c(O)cc1c4c23 | EHMT1 | cell-free assay | – | 10 µM | 6
COc1ccc(-c2nc3cc(CCCN4CCCCC4)ccc3o2)cc1OC | ADORA2A | ligand displacement, radioligand | – | 10 µM, cell membranes | 10
CCCNc1nc2ccccc2n1Cc1ccc(Cl)cc1 | HRH4 | ligand displacement | – | 10 µM | -8.89
O=C(O[C@@H]1Cc2c(O)cc(O)cc2O[C@@H]1c1cc(O)c(O)c(O)c1-c1c([C@H]2Oc3cc(O)cc(O)c3C[C@H]2O)cc(O)c(O)c1O)c1cc(O)c(O)c(O)c1 | EHMT1 | cell-free assay | – | 10 µM | -3
COCCOc1ccc(N2CCN(Cc3ccc4oc(-c5ccco5)nc4c3)CC2)cc1 | ADORA2A | ligand displacement, radioligand | – | 10 µM, cell membranes | 14
CC(C)(C)N1C(=O)[C@@H]2Cc3c([nH]c4ccccc34)[C@@H](c3cccnc3)N2C1=O | PDE5A | enzyme activity, inhibitor, FP | – | 50 µM | 90
O=C(Nc1ccc(S(=O)(=O)N2CCC(Cl)CC2)cc1)c1ccc([N+](=O)[O-])o1 | SIGMAR1 | ligand displacement, radioligand | – | 10 µM | 38
Cc1cnc(C(=O)NCCNC(=O)Cn2[nH]c(=O)c3ccccc3c2=O)cn1 | PARP1 | enzyme activity, inhibitor | – | 0.5 µM | ~50
O=C(CSc1nc2nccnc2c(=O)n1CCc1ccccc1)Nc1nccs1 | SPHK1 | enzyme activity, inhibitor | – | 10 µM | 8

SMILES | target | test | system | conditions | inhibition [%]
COc1ccc(-n2nc(OCCCN3CCCCC3)ccc2=O)cc1 | Cannabinoid receptor 1 (CNR1, Homo sapiens, UniProt P21554) | ligand displacement | – | 1 µM | 43.8
Cc1cc(O)c(C=O)c2c1C(=O)Oc1c(C)c(O)c3c(c1O2)C(O)OC3=O (centres unmarked) | EHMT1 | cell-free assay | – | 10 µM | -4
CCN(CC)c1ccc(C2Nc3ccc(C(=O)c4ccccc4)cc3NC3=C2C(=O)CC(C)(C)C3)cc1 (centres unmarked) | HRH4 | ligand displacement, radioligand | – | 10 µM | 12
O=C(CSc1nc2nccnc2c(=O)n1CCc1ccccc1)Nc1ccccc1 | SPHK1 | enzyme activity, inhibitor | – | 10 µM | < 20
O=C1C=C2CC3(O)COc4c(ccc(O)c4O)C3=C2C=C1O (centres unmarked) | EHMT1 | cell-free assay | – | 10 µM | 11
COc1cc(NC(C)=O)c(Cl)cc1C(=O)Nc1nccs1 | EDNRA | cell-free assay | – | 10 µM | -1.4
COc1cc2c(cc1OC)-c1nnnn1CCC2 | PARP1 | enzyme activity, inhibitor | – | 10 µM | 60
[H]/N=C(\N)N1CCC[C@H]1c1nc(-c2ccc(OCCC=Cc3ccc(C(F)(F)F)cc3)c(C(F)(F)F)c2)no1 | SPHK1 | enzyme activity, inhibitor, radiometric | – | 1 µM | 5
O=C1NCCCc2c(O)cccc21 | PARP1 | enzyme activity, inhibitor | – | 10 µM | 43
CCN1C(=O)[C@H]2Cc3c([nH]c4ccccc34)[C@@H](c3ccc(OC)c(OC)c3)N2C1=O | PDE5A | enzyme activity, inhibitor, FP | – | 50 µM | 78
O=C(c1ccc(F)cc1)N(Cc1ccccc1)C1CCCCC1 | SIGMAR1 | cell-free assay | – | 10 µM | 9
COC(=O)[C@H]1Cc2c([nH]c3ccccc23)[C@H](c2ccc(OC)c(OC)c2)N1C(=O)CCl | PDE5A | enzyme activity, inhibitor, FP | – | 50 µM | 75
N=C(N)N1CCC[C@H]1c1nc(-c2ccc(CCc3ccc(C(F)(F)F)cc3)c(C(F)(F)F)c2)no1 | SPHK1 | enzyme activity, inhibitor, radiometric | – | 1 µM | 12
Oc1cccc(Nc2nc(-c3ccc(F)cc3F)cs2)c1 | ADORA2A | cell-free assay | – | 10 µM | 76
CN(C)C1CCN(CC#Cc2nn(C3CCCC3)c3nc(NCc4ccccc4)ncc23)C1 (centres unmarked) | Cytoplasmic tyrosine-protein kinase BMX (BMX, Homo sapiens, UniProt P51813) | enzyme activity, inhibitor, FRET | – | 1 µM | 4
CSCCC(NC=O)C(=O)NC(C)C(=O)O (centres unmarked) | EHMT1 | cell-free assay | – | 10 µM | 0
c1coc(-c2nc3cc(CN4CCNCC4)ccc3o2)c1 | ADORA2A | ligand displacement, radioligand | – | 10 µM, cell membranes | 15
[H]/N=C(\N)N1CCC[C@H]1c1nc(-c2ccc(OCC=Cc3ccccc3C(F)(F)F)c(C(F)(F)F)c2)no1 | SPHK1 | enzyme activity, inhibitor, radiometric | – | 1 µM | 0
COc1ccc(-c2nc3cc(CCN4CCN(c5ccccc5)CC4)ccc3o2)cc1OC | ADORA2A | ligand displacement, radioligand | – | 10 µM, cell membranes | 5
CCCCc1ccc(CCc2ccc(-c3noc([C@@H]4CCCN4C(=N)N)n3)cc2C(F)(F)F)cc1 | SPHK1 | enzyme activity, inhibitor, radiometric | – | 1 µM | 6
O=C(c1ccc(-c2nc3ccccc3c(=O)[nH]2)c(F)c1)N1CCn2c(nnc2C(F)(F)F)C1 | PARP1 | enzyme activity, inhibitor, ELISA | – | 1 µM | 13
O=C(CN1CCNCC1)Nc1ccc2oc(-c3ccco3)nc2c1 | ADORA2A | ligand displacement, radioligand | – | 10 µM, cell membranes | 8
COc1ccc(CCc2ccc(-c3noc([C@@H]4CCCN4C(=N)N)n3)cc2C(F)(F)F)cc1 | SPHK1 | enzyme activity, inhibitor, radiometric | – | 1 µM | 0
